Data published in ChEMBL document CHEMBL1687708, “Efficacy of oritavancin in a murine model of Bacillus anthracis spore inhalation anthrax” (Antimicrob Agents Chemother, 2008).
Converted amounts (≈) assume the structure as drawn.

Experiments:
Bacillus cereus [1] = test: Antimicrobial activity against Bacillus cereus ATCC 4342 by broth microdilution method; assay type: functional
Summary of the method: (§1)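 B. cereus ATCC 4342 went through stepwise selection for 20 cycles in cation-adjusted Mueller-Hinton broth with doubling drug dilutions. Each cycle was seeded from the previous day's 0.5× MIC wells, in two independent rounds per drug. Selectants showing a fourfold or greater MIC rise were passaged 5 days without drug. Their MICs were then read alongside the parent strain. Oritavancin assays carried 0.002% polysorbate 80 throughout.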

Bacillus cereus [2] = test: Antimicrobial activity against Bacillus cereus ATCC 4342 selected after 20 daily cycles of drug selection followed by 5 days of nonselective growth by broth microdilution method; assay type: functional; conditions: ATCC 4342, 120 h; summary of the method: as §1
Bacillus cereus [3] = test: Ratio of MIC for Bacillus cereus ATCC 4342 selected after 20 daily cycles of drug selection followed by 5 days of nonselective growth to MIC for Bacillus cereus ATCC 4342; assay type: functional; summary of the method: as §1
Bacillus anthracis [4] = test: animal or person; conditions: in Mus musculus, iv
Bacillus anthracis [5] = test: Antimicrobial activity against Bacillus anthracis infected mouse spore inhalation anthrax model assessed as bacterial load per gram of lung tissue at 30 mg/kg, ip every 12 hrs for 14 days treated 24 hrs postinfection; assay type: functional; conditions: route intraperitoneal
Bacillus anthracis [6] = test: animal or person; conditions: in Mus musculus, ip
Bacillus anthracis [7] = test: animal or person; conditions: in Mus musculus, ip; remark: listed apart in the source
Bacillus anthracis [8] = test: animal or person; conditions: in Mus musculus, ip; remark: listed apart in the source
Bacillus anthracis [9] = test: Antimicrobial activity against Bacillus anthracis infected mouse spore inhalation anthrax model assessed as bacterial load per gram of lung tissue at 30 mg/kg, ip every 12 hrs for 14 days treated 36 hrs postinfection; assay type: functional; conditions: route intraperitoneal
Bacillus anthracis [10] = test: animal or person; conditions: in Mus musculus, ip; remark: listed apart in the source
Bacillus anthracis [11] = test: Antimicrobial activity against Bacillus anthracis infected mouse spore inhalation anthrax model assessed as bacterial load per gram of lung tissue at 30 mg/kg, ip every 12 hrs for 14 days treated 48 hrs postinfection; assay type: functional; conditions: route intraperitoneal
Bacillus anthracis [12] = test: Antimicrobial activity against Bacillus anthracis infected mouse spore inhalation anthrax model assessed as survival rate at 10 mg/kg, ip every 48 hrs for 14 days treated 48 hrs postinfection; assay type: functional; conditions: route intraperitoneal
Bacillus anthracis [13] = test: Antimicrobial activity against Bacillus anthracis infected mouse spore inhalation anthrax model assessed as bacterial load per gram of lung tissue at 50 mg/kg, iv administered as single dose treated 24 hrs postinfection; assay type: functional
Bacillus anthracis [14] = test: Antimicrobial activity against Bacillus anthracis infected mouse spore inhalation anthrax model assessed as survival rate at 50 mg/kg, iv administered as single dose treated 7 days before infection measured on 33 days postinfection; assay type: functional
Bacillus anthracis [15] = test: Antimicrobial activity against Bacillus anthracis infected mouse spore inhalation anthrax model assessed as survival rate at 50 mg/kg, iv administered as single dose treated 42 hrs postinfection; assay type: functional
Bacillus anthracis [16] = test: Antimicrobial activity against Bacillus anthracis infected mouse spore inhalation anthrax model assessed as survival rate at 0.3 mg/kg, ip every 48 hrs for 14 days treated 24 hrs postinfection; assay type: functional; conditions: route intraperitoneal
Bacillus anthracis [17] = test: Antimicrobial activity against Bacillus anthracis infected mouse spore inhalation anthrax model assessed as survival rate at 0.1 mg/kg, ip every 48 hrs for 14 days treated 24 hrs postinfection; assay type: functional; conditions: route intraperitoneal
Mus musculus [18] = test: fAUC (0.25 to 72 hrs) in Bacillus anthracis infected mouse spore inhalation anthrax model at 32 mg/kg, iv administered as single dose; assay type: ADME, organism-based; design: dose 32 mg/kg, route intravenous; conditions: in vivo
Bacillus anthracis [19] = test: Ratio of MIC90 for Bacillus anthracis in presence of polysorbate-80 to MIC90 for Bacillus anthracis; assay type: functional
Bacillus anthracis [20] = test: Antimicrobial activity against Bacillus anthracis infected mouse spore inhalation anthrax model assessed as survival rate at 5 mg/kg, iv administered as single dose treated 24 hrs postinfection; assay type: functional
Bacillus anthracis [21] = test: Antimicrobial activity against Bacillus anthracis infected mouse spore inhalation anthrax model; assay type: functional; conditions: inhaled or nasal
Bacillus anthracis [22] = test: Antimicrobial activity against Bacillus anthracis infected mouse spore inhalation anthrax model assessed as survival rate at 3 mg/kg, ip every 48 hrs for 14 days treated 24 hrs postinfection; assay type: functional; conditions: route intraperitoneal
Bacillus anthracis [23] = test: Antimicrobial activity against Bacillus anthracis infected mouse spore inhalation anthrax model assessed as bacterial load per gram of lung tissue at 1 mg/kg, ip every 48 hrs for 14 days treated 24 hrs postinfection; assay type: functional; conditions: route intraperitoneal
Bacillus anthracis [24] = test: Antimicrobial activity against Bacillus anthracis infected mouse spore inhalation anthrax model assessed as survival rate at 0.1 mg/kg, ip every 48 hrs for 14 days treated 24 hrs postinfection measured on day 3; assay type: functional; conditions: route intraperitoneal
Bacillus anthracis [25] = test: Antimicrobial activity against Bacillus anthracis infected mouse spore inhalation anthrax model assessed as survival rate at 50 mg/kg, iv administered as single dose treated 24 hrs before infection measured on 33 days postinfection; assay type: functional
Bacillus anthracis [26] = test: Antimicrobial activity against Bacillus anthracis infected mouse spore inhalation anthrax model assessed as bacterial load per gram of lung tissue at 3 mg/kg, ip every 48 hrs for 14 days treated 24 hrs postinfection; assay type: functional; conditions: route intraperitoneal
Bacillus anthracis [27] = test: Antimicrobial activity against Bacillus anthracis infected mouse spore inhalation anthrax model assessed as bacterial load per gram of lung tissue at 30 mg/kg, ip every 48 hrs for 14 days treated 24 hrs postinfection; assay type: functional; conditions: route intraperitoneal
Bacillus anthracis [28] = test: Antimicrobial activity against Bacillus anthracis infected mouse spore inhalation anthrax model assessed as survival rate at 10 mg/kg, ip every 48 hrs for 14 days treated 24 hrs postinfection; assay type: functional; conditions: route intraperitoneal
Bacillus anthracis [29] = test: Antimicrobial activity against Bacillus anthracis infected mouse spore inhalation anthrax model assessed as bacterial load per gram of lung tissue at 10 mg/kg, ip every 48 hrs for 14 days treated 48 hrs postinfection; assay type: functional; conditions: route intraperitoneal
Bacillus anthracis [30] = test: Antimicrobial activity against Bacillus anthracis infected mouse spore inhalation anthrax model assessed as bacterial load per gram of lung tissue at 10 mg/kg, ip every 48 hrs for 14 days treated 24 hrs postinfection; assay type: functional; conditions: route intraperitoneal
Bacillus anthracis [31] = test: Antimicrobial activity against Bacillus anthracis infected mouse spore inhalation anthrax model assessed as survival rate at 1 mg/kg, ip every 48 hrs for 14 days treated 24 hrs postinfection; assay type: functional; conditions: route intraperitoneal
Bacillus anthracis [32] = test: Antimicrobial activity against Bacillus anthracis infected mouse spore inhalation anthrax model assessed as bacterial load per gram of lung tissue at 15 mg/kg, iv administered as single dose treated 24 hrs postinfection; assay type: functional
Bacillus anthracis [33] = test: Antimicrobial activity against Bacillus anthracis infected mouse spore inhalation anthrax model assessed as bacterial load per gram of lung tissue at 5 mg/kg, iv administered as single dose treated 24 hrs postinfection; assay type: functional
Bacillus anthracis [34] = test: Antimicrobial activity against Bacillus anthracis infected mouse spore inhalation anthrax model assessed as survival rate at 50 mg/kg, iv administered as single dose treated 14 days before infection measured on 22 days postinfection; assay type: functional
Bacillus anthracis [35] = test: Antimicrobial activity against Bacillus anthracis infected mouse spore inhalation anthrax model assessed as survival rate at 15 mg/kg, iv administered as single dose treated 24 hrs postinfection; assay type: functional
Mus musculus [36] = test: fAUC (0.25 to 72 hrs) in Bacillus anthracis infected mouse spore inhalation anthrax model at 32 mg/kg, ip administered as single dose; assay type: ADME, organism-based; design: dose 32 mg/kg, route intraperitoneal; conditions: in vivo
Bacillus anthracis [37] = test: Antimicrobial activity against Bacillus anthracis infected mouse spore inhalation anthrax model assessed as bacterial load per gram of lung tissue at 50 mg/kg, iv administered as single dose treated 24 hrs before infection; assay type: functional
Bacillus anthracis [38] = test: Antimicrobial activity against Bacillus anthracis by broth microdilution method in presence of polysorbate-80; assay type: functional
Mus musculus [39] = test: Free peak concentration in Bacillus anthracis infected mouse spore inhalation anthrax model at 32 mg/kg, iv administered as single dose; assay type: ADME, organism-based; design: dose 32 mg/kg, route intravenous; conditions: in vivo
Bacillus anthracis [40] = test: Antimicrobial activity against Bacillus anthracis infected mouse spore inhalation anthrax model assessed as bacterial load per gram of lung tissue at 0.3 mg/kg, ip every 48 hrs for 14 days treated 24 hrs postinfection; assay type: functional; conditions: route intraperitoneal
Bacillus anthracis [41] = test: Antimicrobial activity against Bacillus anthracis infected mouse spore inhalation anthrax model assessed as bacterial load per gram of lung tissue at 50 mg/kg, iv administered as single dose treated 28 days before infection; assay type: functional
Bacillus anthracis [42] = test: Antimicrobial activity against Bacillus anthracis infected mouse spore inhalation anthrax model assessed as survival rate at 50 mg/kg, iv administered as single dose treated 24 hrs postinfection; assay type: functional
Bacillus anthracis [43] = test: Antimicrobial activity against Bacillus anthracis infected mouse spore inhalation anthrax model assessed as bacterial load per gram of lung tissue at 50 mg/kg, iv administered as single dose treated 7 days before infection; assay type: functional
Mus musculus [44] = species: Mus musculus; conditions: in vivo, ip, 1.2 mg/kg
Bacillus anthracis [45] = test: Antimicrobial activity against Bacillus anthracis Ames by broth microdilution method in presence of polysorbate-80; assay type: functional
Bacillus anthracis [46] = test: Antimicrobial activity against Bacillus anthracis infected mouse spore inhalation anthrax model assessed as survival rate at 10 mg/kg, ip every 48 hrs for 14 days treated 36 hrs postinfection; assay type: functional; conditions: route intraperitoneal
Bacillus anthracis [47] = test: Antimicrobial activity against Bacillus anthracis infected mouse spore inhalation anthrax model assessed as survival rate at 30 mg/kg, ip every 48 hrs for 14 days treated 24 hrs postinfection; assay type: functional; conditions: route intraperitoneal
Bacillus anthracis [48] = test: Antimicrobial activity against Bacillus anthracis infected mouse spore inhalation anthrax model assessed as bacterial load per gram of lung tissue at 10 mg/kg, ip every 48 hrs for 14 days treated 36 hrs postinfection; assay type: functional; conditions: route intraperitoneal
Mus musculus [49] = test: Free peak concentration in Bacillus anthracis infected mouse spore inhalation anthrax model at 32 mg/kg, ip administered as single dose; assay type: ADME, organism-based; design: dose 32 mg/kg, route intraperitoneal; conditions: in vivo
Bacillus anthracis [50] = test: Antimicrobial activity against Bacillus anthracis infected mouse spore inhalation anthrax model assessed as bacterial load per gram of lung tissue at 50 mg/kg, iv administered as single dose treated 14 days before infection; assay type: functional
Bacillus anthracis [51] = test: Antimicrobial activity against Bacillus anthracis infected mouse spore inhalation anthrax model assessed as bacterial load per gram of lung tissue at 50 mg/kg, iv administered as single dose treated 42 hrs postinfection; assay type: functional
Bacillus anthracis [52] = test: Antimicrobial activity against Bacillus anthracis infected mouse spore inhalation anthrax model assessed as survival rate at 50 mg/kg, iv administered as single dose treated 28 days before infection measured on 22 days postinfection; assay type: functional

SMILES: O=C(O)c1cn(C2CC2)c2cc(N3CCNCC3)c(F)cc2c1=O [CIPROFLOXACIN]
- MIC (Bacillus cereus [1]): 0.12 µg/mL (≈ 0.362 µM)
- MIC (Bacillus cereus [2]): 0.5 µg/mL (≈ 1.51 µM)
- Ratio (Bacillus cereus [3]): 4
- survival at 30 mg/kg (Bacillus anthracis [4]): 0%
- log10cfu (Bacillus anthracis [5]): 1090
- survival at 30 mg/kg (Bacillus anthracis [6]): 90%
- survival at 30 mg/kg (Bacillus anthracis [7]): 80%
- survival at 30 mg/kg (Bacillus anthracis [8]): 70%
- log10cfu (Bacillus anthracis [9]): 2880
- survival at 30 mg/kg (Bacillus anthracis [10]): 0%
- log10cfu (Bacillus anthracis [11]): 3080

SMILES: CN[C@H](CC(C)C)C(=O)N[C@H]1C(=O)N[C@@H](CC(N)=O)C(=O)N[C@H]2C(=O)N[C@H]3C(=O)N[C@H](C(=O)N[C@H](C(=O)O)c4cc(O)cc(O)c4-c4cc3ccc4O)[C@H](O[C@H]3C[C@](C)(N)[C@@H](O)[C@H](C)O3)c3ccc(c(Cl)c3)Oc3cc2cc(c3O[C@@H]2O[C@H](CO)[C@@H](O)[C@H](O)[C@H]2O[C@H]2C[C@](C)(NCc3ccc(-c4ccc(Cl)cc4)cc3)[C@@H](O)[C@H](C)O2)Oc2ccc(cc2Cl)[C@H]1O [ORITAVANCIN]
- survival at 10 mg/kg (Bacillus anthracis [12]): 50%
- MIC (Bacillus cereus [1]): 0.004 µg/mL (≈ 0.00223 µM)
- log10cfu (Bacillus anthracis [13]): 36100
- survival at 50 mg/kg (Bacillus anthracis [14]): 90%
- survival at 50 mg/kg (Bacillus anthracis [15]): 55%
- survival at 0.3 mg/kg (Bacillus anthracis [16]): 30%
- survival at 0.1 mg/kg (Bacillus anthracis [17]): 0%
- fAUC (Mus musculus [18]): 61000 ng·h/mL
- Ratio (Bacillus anthracis [19]): 16
- survival at 5 mg/kg (Bacillus anthracis [20]): 40%
- ED50 (Bacillus anthracis [21]): 1.2 mg/kg
- MIC (Bacillus cereus [2]): 0.008 µg/mL (≈ 0.00446 µM)
- Ratio (Bacillus cereus [3]): 1
- survival at 3 mg/kg (Bacillus anthracis [22]): 100%
- log10cfu (Bacillus anthracis [23]): 29500
- Activity (Bacillus anthracis [24]): 100%
- survival at 50 mg/kg (Bacillus anthracis [25]): 100%
- log10cfu (Bacillus anthracis [26]): 36800
- log10cfu (Bacillus anthracis [27]): 18200
- survival at 10 mg/kg (Bacillus anthracis [28]): 100%
- log10cfu (Bacillus anthracis [29]): 1680
- log10cfu (Bacillus anthracis [30]): 35000
- survival at 1 mg/kg (Bacillus anthracis [31]): 50%
- log10cfu (Bacillus anthracis [32]): 20300
- log10cfu (Bacillus anthracis [33]): 35000
- survival at 50 mg/kg (Bacillus anthracis [34]): 100%
- survival at 15 mg/kg (Bacillus anthracis [35]): 70%
- fAUC (Mus musculus [36]): 54000 ng·h/mL
- log10cfu (Bacillus anthracis [37]): 1980
- MIC90 (Bacillus anthracis [38]): 0.12 µg/mL
- Cmax_unbound (Mus musculus [39]): 17000 ng/mL
- log10cfu (Bacillus anthracis [40]): 28000
- log10cfu (Bacillus anthracis [41]): 51000
- survival at 50 mg/kg (Bacillus anthracis [42]): 100%
- log10cfu (Bacillus anthracis [43]): 63000
- fAUC (Mus musculus [44]): 1900 ng·h/mL
- MIC (Bacillus anthracis [45]): 0.015 µg/mL
- survival at 10 mg/kg (Bacillus anthracis [46]): 90%
- survival at 30 mg/kg (Bacillus anthracis [47]): 100%
- log10cfu (Bacillus anthracis [48]): 2520
- Cmax_unbound (Mus musculus [49]): 6100 ng/mL
- log10cfu (Bacillus anthracis [50]): 65000
- log10cfu (Bacillus anthracis [51]): 740
- survival at 50 mg/kg (Bacillus anthracis [52]): 20%
